Measurements: ChEMBL document CHEMBL4393725, “Design and synthesis of novel xanthone-triazole derivatives as potential antidiabetic agents: α-Glucosidase inhibition and glucose uptake promotion” (Eur J Med Chem, 2019)
The source made the active and inactive calls. The calls are words filed in the database; no cut-off is given here.

How the values were obtained:
L02 = assay: Cytotoxicity against human LO2 cells assessed as reduction in cell viability incubated for 44 hrs by MTT assay; assay type: cell-based; conditions: L02, 44 h
Procedure, shortened: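 LO2 human hepatocytes in DMEM with 10% FBS, penicillin and streptomycin at 37 °C, 5% CO2. Plated at 5000 cells/well for 24 h, then exposed to a range of concentrations for 44 h. MTT was added for 4 h, formazan dissolved in DMSO, and A490 read. Viability = A treated/A control × 100%. IC50 is the concentration giving 50% viability loss, as mean ± SD.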

Alpha glucosidase = Alpha glucosidase (Homo sapiens, UniProt O43451+P10253+P14410+Q2M2H8); assay: Inhibition of alpha-glucosidase (unknown origin) using PNP glucoside as substrate preincubated for 30 mins followed by substrate addition further incubated for 1 min by spectrophotometry; assay type: protein assay
Procedure, shortened: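 Yeast α-glucosidase with p-nitrophenyl-α-D-glucopyranoside substrate in 50 mM phosphate buffer, pH 6.8, with 5% v/v DMSO. Inhibitor and enzyme were preincubated for 30 min at 37 °C, then the reaction ran for 1 min at 37 °C, read at 400 nm. IC50 came from five concentrations bracketing a preliminary estimate, each measured three times in parallel; mean ± SD.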

HepG2 (Homo sapiens) = assay: Cytotoxicity against human HepG2 cells assessed as effect on cell survival at 0.625 to 2.5 uM incubated for 44 hrs by MTT assay; conditions: HepG2, 44 h
HepG2 [1] = assay: Induction of glucose uptake in human HepG2 cells at 0.625 to 2.5 uM incubated for 24 hrs in low glucose medium; assay type: functional, cell-based
Procedure, shortened: (§1)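 HepG2 cells in high-glucose DMEM with 10% FBS and antibiotics, seeded at 5000 cells/well for 24 h. They were washed with low-glucose DMEM and PBS, then treated for 24 h in low-glucose DMEM with 2% FBS at 0.625, 1.25 or 2.5 μM. Glucose left in the medium was measured with a glucose kit. Rosiglitazone was the positive control.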

[2] = tested on: Alpha-glucosidase (Saccharomyces cerevisiae); assay: Noncompetitive inhibition of alpha-glucosidase (Saccharomyces cerevisiae) at 0 to 3.5 uM using PNP glycoside as substrate preincubated for 30 mins followed by substrate addition further incubated for 1 min by Lineweaver-Burk plot analysis
HepG2 [3] = assay: Induction of glucose uptake in human HepG2 cells at 0.625 to 2.5 uM incubated for 24 hrs in low glucose medium relative to control; assay type: functional; procedure, shortened: as §1
[4] = tested on: Alpha-glucosidase (Saccharomyces cerevisiae); assay: Noncompetitive inhibition of alpha-glucosidase (Saccharomyces cerevisiae) at 0 to 6 uM using PNP glycoside as substrate preincubated for 30 mins followed by substrate addition further incubated for 1 min by Lineweaver-Burk plot analysis
HepG2 [5] = assay: Induction of glucose uptake in human HepG2 cells at 1.25 uM incubated for 24 hrs in low glucose medium relative to control; assay type: functional; procedure, shortened: as §1
HepG2 [6] = assay: Induction of glucose uptake in human HepG2 cells incubated for 24 hrs in low glucose medium; assay type: functional, cell-based; procedure, shortened: as §1
HepG2 [7] = assay: Induction of glucose uptake in human HepG2 cells at 2.5 uM incubated for 24 hrs in low glucose medium relative to control; assay type: functional; procedure, shortened: as §1
HepG2 [8] = assay: Induction of glucose uptake in human HepG2 cells at 0.625 uM incubated for 24 hrs in low glucose medium relative to control; assay type: functional; procedure, shortened: as §1
[9] = tested on: Alpha-glucosidase (Saccharomyces cerevisiae); assay: Noncompetitive inhibition of alpha-glucosidase (Saccharomyces cerevisiae) at 0 to 4 uM using PNP glycoside as substrate preincubated for 30 mins followed by substrate addition further incubated for 1 min by Lineweaver-Burk plot analysis
[10] = tested on: Alpha-glucosidase (Saccharomyces cerevisiae); assay: Noncompetitive inhibition of alpha-glucosidase (Saccharomyces cerevisiae) at 0 to 9 uM using PNP glycoside as substrate preincubated for 30 mins followed by substrate addition further incubated for 1 min by Lineweaver-Burk plot analysis
[11] = tested on: Alpha-glucosidase (Saccharomyces cerevisiae); assay: Noncompetitive inhibition of alpha-glucosidase (Saccharomyces cerevisiae) at 0 to 10 uM using PNP glycoside as substrate preincubated for 30 mins followed by substrate addition further incubated for 1 min by Lineweaver-Burk plot analysis

IC50 (Alpha glucosidase) | Molecule | IC50 (L02) | Activity (HepG2 (Homo sapiens)) | Activity (HepG2 [1]) | other results
15.62 µM | O=C(Cn1cc(COc2cc(O)c3c(=O)c4cc(O)ccc4oc3c2)nn1)Nc1ccc(O)cc1O | > 100 µM | – | – | –
12.13 µM | COc1ccc(NC(=O)Cn2cc(COc3cc(OC(C)=O)c4c(=O)c5cc(Br)ccc5oc4c3)nn2)c(OC)c1 | 80.7 µM | Non-Toxic | inactive | –
29.84 µM | COc1ccc(NC(=O)Cn2cc(COc3cc(O)c4c(=O)c5cc(Br)ccc5oc4c3)nn2)cc1OC | > 100 µM | – | – | –
26.11 µM | COc1ccc(NC(=O)Cn2cc(COc3cc(OC(C)=O)c4c(=O)c5ccc(Br)cc5oc4c3)nn2)cc1OC | 25.9 µM | – | – | –
98.63 µM | COc1ccc2c(=O)c3c(OC(C)=O)cc(OCc4cn(CC(=O)Nc5ccc(OC)c(OC)c5)nn4)cc3oc2c1 | > 100 µM | – | – | –
32.33 µM | COc1ccc(NC(=O)Cn2cc(COc3cc(OC(C)=O)c4c(=O)c5cc(Br)ccc5oc4c3)nn2)cc1OC | > 100 µM | – | – | –
2.78 µM | COc1ccc(NC(=O)Cn2cc(COc3cc(O)c4c(=O)c5ccc(Br)cc5oc4c3)nn2)c(OC)c1 | > 100 µM | Non-Toxic | Active | inhibition [2]: Active
8.31 µM | COc1ccc(NC(=O)Cn2cc(COc3cc(O)c4c(=O)c5cc(OC)ccc5oc4c3)nn2)c(OC)c1 | 65.4 µM | Non-Toxic | inactive | –
– | CN(CCOc1ccc(CC2SC(=O)NC2=O)cc1)c1ccccn1 (stereo unspecified) [ROSIGLITAZONE] | – | – | – | Activity (HepG2 [3]): 50%
7.06 µM | O=C(Cn1cc(COc2cc(O)c3c(=O)c4cc(O)ccc4oc3c2)nn1)Nc1ccc(O)c(O)c1 | > 100 µM | Non-Toxic | inactive | –
3.07 µM | COc1ccc(NC(=O)Cn2cc(COc3cc(O)c4c(=O)c5cc(Br)ccc5oc4c3)nn2)c(OC)c1 | > 100 µM | Non-Toxic | inactive | inhibition [4]: Active
– | O=c1c2ccccc2oc2cc(O)cc(O)c12 | – | Non-Toxic | inactive | –
– | 2-(4-(((7-bromo-1-hydroxy-9-oxo-9H-xanthen-3-yl)oxy)methyl)-1H-1,2,3-triazol-1-yl)-N-(2,4-dihydroxyphenyl)acetamide | – | – | Active | –
33.16 µM | COc1ccc(NC(=O)Cn2cc(COc3cc(OC(C)=O)c4c(=O)c5ccc(OC)cc5oc4c3)nn2)c(OC)c1 | > 100 µM | – | – | –
12.78 µM | COc1ccc(NC(=O)Cn2cc(COc3cc(OC(C)=O)c4c(=O)c5ccc(Br)cc5oc4c3)nn2)c(OC)c1 | > 100 µM | Non-Toxic | – | Activity (HepG2 [5]): 90%; Activity (HepG2 [6]): Dose-dependent effect; Activity (HepG2 [7]): 163%; Activity (HepG2 [8]): 61%
42.6 µM | COc1ccc(NC(=O)Cn2cc(COc3cc(OC(C)=O)c4c(=O)c5cc(OC)ccc5oc4c3)nn2)c(OC)c1 | > 100 µM | – | – | –
6.13 µM | O=C(Cn1cc(COc2cc(O)c3c(=O)c4ccc(O)cc4oc3c2)nn1)Nc1ccc(O)c(O)c1 | > 100 µM | Non-Toxic | – | Activity (HepG2 [6]): Dose-dependent effect
17.61 µM | O=C(Cn1cc(COc2cc(O)c3c(=O)c4ccc(O)cc4oc3c2)nn1)Nc1ccc(O)cc1O | > 100 µM | – | – | –
2.06 µM | COc1ccc(NC(=O)Cn2cc(COc3cc(O)c4c(=O)c5ccc(OC)cc5oc4c3)nn2)c(OC)c1 | 89.1 µM | Non-Toxic | – | Activity (HepG2 [6]): Dose-dependent effect; inhibition [9]: Active
5.23 µM | O=C(Cn1cc(COc2cc(O)c3c(=O)c4ccc(Br)cc4oc3c2)nn1)Nc1ccc(O)c(O)c1 | > 100 µM | Non-Toxic | – | Activity (HepG2 [6]): Dose-dependent effect; inhibition [10]: Active
> 100 µM | COc1ccc2oc3cc(OCc4cn(CC(=O)Nc5ccc(OC)c(OC)c5)nn4)cc(O)c3c(=O)c2c1 | > 100 µM | – | – | –
11.82 µM | COc1ccc(NC(=O)Cn2cc(COc3cc(O)c4c(=O)c5ccc(Br)cc5oc4c3)nn2)cc1OC | > 100 µM | – | – | –
15.9 µM | COc1ccc2c(=O)c3c(O)cc(OCc4cn(CC(=O)Nc5ccc(OC)c(OC)c5)nn4)cc3oc2c1 | > 100 µM | – | – | –
5.87 µM | O=C(Cn1cc(COc2cc(O)c3c(=O)c4ccc(Br)cc4oc3c2)nn1)Nc1ccc(O)cc1O | 74 µM | Non-Toxic | inactive | inhibition [11]: Active
3.17 µM | O=C(Cn1cc(COc2cc(O)c3c(=O)c4cc(Br)ccc4oc3c2)nn1)Nc1ccc(O)c(O)c1 | > 100 µM | Non-Toxic | Active | inhibition [4]: Active
> 100 µM | COc1ccc2oc3cc(OCc4cn(CC(=O)Nc5ccc(OC)c(OC)c5)nn4)cc(OC(C)=O)c3c(=O)c2c1 | 24.9 µM | – | – | –
